Measured values from ChEMBL document CHEMBL5252676, “Dimeric polyphenols to pave the way for new antimalarial drugs” (RSC Med Chem, 2023).
≈ marks a conversion by molar mass, not a printed value. Where “and” joins values, the source holds several entries; their conditions need not be identical. Identical values can stand only once. Calls of active or inactive are those of the source. The calls are words filed in the database; no cut-off is given here.

Experiments:
[1] = Selectivity index, ratio of IC50 for cytotoxicity against HUVEC cells to IC50 for antiplasmodial activity against chloroquine-sensitive Plasmodium falciparum 3D7; format: toxicity, cell-based; conditions: human, read-out: Ratio IC50
[2] = Cytotoxicity against HUVEC cells assessed as inhibition of cell growth incubated for 48 hrs by fluorescence based assay; format: toxicity; conditions: human
Outline: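 HUVEC in EGM-2, at most 10 passages, seeded at 2.5 × 10⁴ cells/well and grown 24 h at 37 °C. Six 2-fold concentrations in triplicate (DMSO max 0.5%) for 48 h. PrestoBlue for 2–3 h, fluorescence 560–590 nm, growth compared with untreated cells. n = 3 separate tests.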

[3] = Hemolytic activity in RBC (unknown origin) assessed as hemolysis at 100 ug/ml incubated for 1 hrs by absorbance based microplate reader analysis relative to control; format: toxicity, cell-based, Erythrocyte; conditions: red blood cells, at 100 µg/mL, read-out: Activity
Outline: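 Human A⁺/O⁺ RBC, 10% v/v in PBS, exposed to compound at 100 μg mL⁻¹ final (DMSO < 1%), in duplicate, stirred 1 h at RT. Centrifuged, supernatant OD₅₅₀ read. % lysis = (sample − PBS)/(1% Triton X-100 − PBS) × 100.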

[4] = system: Plasmodium falciparum; assay: Antiplasmodial activity against chloroquine-sensitive Plasmodium falciparum 3D7 assessed as intraerythrocytic growth inhibition; format: functional, organism-based
Outline: (§1)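 Asexual intraerythrocytic P. falciparum cultured at 37 °C in RPMI with glucose, hypoxanthine, gentamycin and 10% pooled human A+/O+ serum. DMSO stocks of 5–10 mg mL⁻¹ diluted in RPMI, final DMSO at most 1%. Eight two-fold dilutions tested in three consecutive assays. Growth read as Plasmodium lactate dehydrogenase activity at 650 nm against parasitized RBC (100%) and free RBC (0%). IC50 in triplicate; artemisinin and quinine as controls.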

[5] = system: Plasmodium falciparum; assay: Antiplasmodial activity against chloroquine-resistant Plasmodium falciparum FcB1 assessed as intraerythrocytic growth inhibition; format: functional, organism-based; outline: as §1
[6] = system: Plasmodium falciparum; assay: Antiplasmodial activity against multidrug-resistant Plasmodium falciparum W2 assessed as intraerythrocytic growth inhibition; format: functional, organism-based; outline: as §1
[7] = Aqueous solubility of compound assessed as Cmax incubated for 3 days by UV spectrophotometer based shake-flask method; format: physicochemical; conditions: water (aqueous); time 3 day; read-out: Cmax
Outline: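 Shake-flask: excess solid stirred overnight in MilliQ water at RT (~25 °C), filtered 0.45 μm, diluted, absorbance read at the λmax from a UV scan. Quantified against a 3-point calibration curve (R² > 0.95). Fresh saturated solutions were made on 3 consecutive days.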

[8] = Toxicity in zebrafish embryos assessed as survival at highest concentration measured for 3 days relative to control; set-up: species or system Danio rerio; conditions: in vivo, time 3 day, read-out: Activity
Outline: (§2)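 Zebrafish embryos were synchronized 24 h after collection and kept at 28 °C with chorion intact, 20 per condition in duplicate. They were exposed to 100, 50, 25 or 10 μg mL⁻¹ from 100 mg mL⁻¹ DMSO stocks (final DMSO under 0.1%), with medium renewed daily for 3 days. Aspect, hatching and mortality were followed to 96 hpf against 30 control embryos in water with 0.1% DMSO.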

[9] = Toxicity in zebrafish embryos assessed as reduction in brain size at 10 to 100 ug/ml measured for 3 days; format: tissue-based, Danio rerio; conditions: in vivo, 72 h, dose 10-100 µg/ml, time 3 day
[10] = Toxicity in zebrafish embryos assessed as brain misshape at 10 to 100 ug/ml measured for 3 days; format: tissue-based, Danio rerio; conditions: in vivo, 72 h, dose 10-100 µg/ml, time 3 day
[11] = Toxicity in zebrafish embryos assessed as modified heart rate at 10 to 100 ug/ml measured for 3 days; set-up: species or system Danio rerio; conditions: in vivo, 72 h, dose 10-100 µg/ml, time 3 day
[12] = Toxicity in zebrafish embryos assessed as egg hatching at 10 to 100 ug/ml measured for 72 hrs relative to control; format: tissue-based, Danio rerio; conditions: in vivo, at 10 to 100 µg/mL, dose 10-100 µg/ml
[13] = Toxicity in zebrafish embryo assessed as developmental defects at 10 to 100 ug/ml measured 24 hrs post fertilization; set-up: species or system Danio rerio; conditions: in vivo, dose 10-100 µg/ml
[14] = Toxicity in zebrafish embryo assessed as survival at 10 to 100 ug/ml measured 24 hrs post fertilization relative to control; set-up: species or system Danio rerio; conditions: in vivo, at 10 to 100 µg/mL, dose 10-100 µg/ml, read-out: Activity; outline: as §2
[15] = Toxicity in mouse at 150 mg/kg, ip administered 2 hrs once for 6 hrs and measured for 24 hrs; format: organism-based; conditions: in vivo
Outline: (§3)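 Two mice per route (i.p. or p.o.) received 4 increasing doses over 6 h (every 2 h) in Tween 80/EtOH/saline (7/3/90), then were followed for 24 h for health or behavioural problems. Maximal dose is set as 50% of the cumulative dose giving toxicity.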

[16] = Toxicity in mouse at 200 mg/kg, po administered 2 hrs once for 6 hrs and measured for 24 hrs; format: organism-based; conditions: in vivo; outline: as §3
[17] = system: Plasmodium berghei; assay: Antiplasmodial activity against Plasmodium berghei NK173 infected in Swiss CD-1 mouse model of malaria assessed as reduction in parasitaemia at 50 mg/kg, po measured after 4 days by giemsa staining based microscopic analysis relative to control; format: functional; set-up: scale not given: the % may be the effect or the level left; conditions: time 4 day
Outline: (§4)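 Peters' 4-day suppressive test: female Swiss CD1 mice (10 weeks, 25 ± 2 g), six per group, infected i.p. with P. berghei NK173-parasitized RBC at D1. Dosing 2–3 h post-infection, then daily for 3 days, in 7% Tween 80/3% EtOH in saline. Giemsa thin tail-blood smears (≥500 erythrocytes) at D4 (2 h post-dose) and D7. Inhibition is taken versus vehicle controls.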

[18] = system: Plasmodium berghei; assay: Antiplasmodial activity against Plasmodium berghei NK173 infected in Swiss CD-1 mouse model of malaria assessed as reduction in parasitaemia at 50 mg/kg, ip measured after 4 days by giemsa staining based microscopic analysis relative to control; format: functional; set-up: scale not given: the % may be the effect or the level left; conditions: time 4 day; outline: as §4
[19] = Selectivity index, ratio of IC50 for antiplasmodial activity against chloroquine-resistant Plasmodium falciparum FcB1 to IC50 for antiplasmodial activity against chloroquine-sensitive Plasmodium falciparum 3D7; format: functional
[20] = Selectivity index, ratio of IC50 for antiplasmodial activity against chloroquine-resistant Plasmodium falciparum FcB1 to IC50 for antiplasmodial activity against multidrug-resistant Plasmodium falciparum W2; format: functional
[21] = Toxicity in zebrafish embryos assessed as reduction in egg hatching measured for 72 hrs; set-up: species or system Danio rerio; conditions: in vivo, dose 10-100 µg/ml
[22] = Toxicity in zebrafish embryo assessed as egg hatching at 100 ug/ml measured for 72 hrs relative to control; format: tissue-based, Danio rerio; conditions: in vivo, at 100 µg/mL
[23] = Toxicity in zebrafish embryos assessed as reduction in egg hatching at 10 to 100 ug/ml measured 5 days post fertilization; set-up: species or system Danio rerio; conditions: in vivo, 120 h, dose 10-100 µg/ml, time 5 day
[24] = system: Plasmodium berghei; assay: Antiplasmodial activity against Plasmodium berghei NK173 infected in Swiss CD-1 mouse model of malaria assessed as reduction in parasitaemia at 4 mg/kg, ip measured after 7 days by giemsa staining based microscopic analysis; format: functional, organism-based; conditions: time 7.0 day; outline: as §4
[25] = system: Plasmodium berghei; assay: Antiplasmodial activity against Plasmodium berghei NK173 infected in Swiss CD-1 mouse model of malaria assessed as reduction in parasitaemia at 25 mg/kg, po measured after 7 days by giemsa staining based microscopic analysis; format: functional, organism-based; conditions: time 7.0 day; outline: as §4
[26] = system: Plasmodium vinckei petteri; assay: Antiplasmodial activity against Plasmodium vinckei petteri infected in Swiss mouse model assessed as inhibition of parasite growth at 50 to 100 mg/kg,ip administered for 4 days relative to control; format: functional; set-up: scale not given: the % may be the effect or the level left; conditions: dose 50-100 mg/kg, time 4 day
[27] = system: Plasmodium vinckei petteri; assay: Antiplasmodial activity against Plasmodium vinckei petteri infected in Swiss mouse model assessed as inhibition of parasite growth administered intraperitoneally for 4 days; format: functional; conditions: 96 h, route ip, time 4 day
[28] = system: Plasmodium berghei; assay: Antiplasmodial activity against Plasmodium berghei NK173 infected in Swiss CD-1 mouse model of malaria assessed as reduction in parasitaemia at 50 mg/kg, po measured after 7 days by giemsa staining based microscopic analysis; format: functional, organism-based; conditions: time 7.0 day; outline: as §4
[29] = system: Plasmodium vinckei petteri; assay: Antiplasmodial activity against Plasmodium vinckei petteri infected in Swiss mouse model assessed as inhibition of parasite growth administered orally for 4 days; format: functional; conditions: 96 h, route po, time 4 day
[30] = Oral bioavailability in human; format: ADME, organism-based; conditions: in vivo
[31] = system: Plasmodium falciparum; assay: Antiplasmodial activity against Plasmodium falciparum 3D7 assessed as inhibition of parasite reduction by Plasmodium lactate dehydrogenase activity
[32] = system: Plasmodium vinckei petteri; assay: Antiplasmodial activity against Plasmodium vinckei petteri infected in Swiss mouse model assessed as reduction in parasitaemia at 50 mg/kg, ip administered for 4 days; set-up: scale not given: the % may be the effect or the level left; conditions: time 4 day
[33] = Cytotoxicity against HUVEC confluent cells assessed as inhibition of cell growth incubated for 48 hrs by fluorescence based assay; format: toxicity; conditions: human
Outline: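 Confluent HUVEC: plates seeded 3 days before treatment, then exposed to six 2-fold concentrations for 48 h. PrestoBlue fluorescence read-out (560–590 nm), compared with untreated cells.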

[34] = system: Plasmodium falciparum; assay: Antiplasmodial activity against Plasmodium falciparum 3D7 assessed as inhibition of parasite reduction by giemsa staining based analysis; format: functional, organism-based
Outline: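 3D7 cultures were exposed to compound for 48 h. Parasitaemia was then scored by microscopy as a visual check of parasite burden.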

Structure (SMILES): O=C(OCCCOC(=O)c1cc(O)c(O)c(O)c1)c1cc(O)c(O)c(O)c1
- selectivity ratio [1]: > 23
- IC50 at 48 h [2]: > 132 µM
- hemolysis at 1 h, 100 ug/ml [3]: < 1%
- IC50 [4]: 5.8 µM
- IC50 [5]: 3.2 µM
- IC50 [6]: 4.1 µM
- solubility thermodynamic at 72 h [7]: 2700 µM (≈ 1030 µg/mL)
- survival at 72 h [8]: > 90%
- Activity [9]: Non-Toxic
- Activity [10]: Non-Toxic
- Activity [11]: Non-Toxic
- Activity [12]: 100%
- Activity [13]: Non-Toxic
- survival at 24 h [14]: > 95%
- Activity [15]: Non-Toxic
- Activity [16]: Non-Toxic
- Activity [17]: 5%
- Activity [18]: 26%

Structure (SMILES): O=C(NCCCNC(=O)c1cc(O)c(O)c(O)c1)c1cc(O)c(O)c(O)c1
- selectivity ratio [1]: 28
- IC50 at 48 h [2]: 130 µM
- hemolysis at 1 h, 100 ug/ml [3]: < 1%
- Ratio IC50 [19]: 2
- Ratio IC50 [20]: 2
- IC50 [4]: 9.9 µM
- IC50 [5]: 26 µM
- IC50 [6]: 12 µM
- solubility thermodynamic at 72 h [7]: 610 µM (≈ 231 µg/mL)
- survival at 72 h [8]: > 90%
- Activity [9]: Non-Toxic
- Activity [10]: Non-Toxic
- Activity [11]: Non-Toxic
- Activity [21]: Dose-Dependent Effect
- Activity [22]: 20%
- Activity [23]: Toxic
- Activity [13]: Non-Toxic
- survival at 24 h [14]: > 95%
- Activity [15]: Non-Toxic
- Activity [16]: Non-Toxic
- Activity [17]: 54%
- Activity [18]: 66%

Structure (SMILES): CCN(CC)CCCC(C)Nc1ccnc2cc(Cl)ccc12 (stereo not drawn) [CHLOROQUINE]
- hemolysis at 1 h, 100 ug/ml [3]: < 1%
- Activity [24]: inactive
- Activity [25]: inactive

Structure (SMILES): O=c1oc2c(O)c(O)cc3c(=O)oc4c(O)c(O)cc1c4c23 [ELLAGIC ACID]
- selectivity ratio [1]: > 59
- IC50 at 48 h [2]: > 165 µM
- hemolysis at 1 h, 100 ug/ml [3]: < 1%
- IC50 [4]: 2.8 µM
- IC50 [5]: 7.5 µM
- IC50 [6]: 8.9 µM
- solubility thermodynamic at 72 h [7]: 18 µM (≈ 5.44 µg/mL)
- Activity [26]: 100%
- ED50 [27]: < 1 mg/kg
- Activity [28]: inactive
- ED50 [29]: > 100 mg/kg
- bioavailability [30]: 1%
- IC50 [31]: 2.8 µM
- Activity [32]: 100%

Structure (SMILES): O=C(OCCCOC(=O)c1cc(O)c(OCc2ccccc2)c(O)c1)c1cc(O)c(OCc2ccccc2)c(O)c1
- selectivity ratio [1]: 8
- IC50 at 48 h [2]: 14 µM
- hemolysis at 1 h, 100 ug/ml [3]: < 1%
- IC50 [4]: 1.8 µM
- IC50 [5]: 1.7 µM
- IC50 [6]: 1.9 µM
- solubility thermodynamic at 72 h [7]: 26 µM (≈ 14.6 µg/mL)
- IC50 at 48 h [33]: 12.1 µM
- survival at 72 h [8]: > 90%
- Activity [9]: Non-Toxic
- Activity [10]: Non-Toxic
- Activity [11]: Non-Toxic
- Activity [12]: 100%
- Activity [13]: Non-Toxic
- survival at 24 h [14]: > 95%

Structure (SMILES): O=C(O)c1cc(O)c(O)c(O)c1 [GALLIC ACID]
- selectivity ratio [1]: > 4
- IC50 at 48 h [2]: > 294 µM
- hemolysis at 1 h, 100 ug/ml [3]: < 1%
- IC50 [4]: 68 µM
- solubility thermodynamic at 72 h [7]: 70000 µM (≈ 11900 µg/mL)
- IC50 [34]: > 10 µM and 68 µM
